Measured values taken from PMC5885750 (Bioorganic & medicinal chemistry letters, 2018).

Tests used:
[1] = molecular target: T1, Heptosyltransferase I (HepI) (Escherichia coli, UniProt P24173); assay: Kinetic characterization of inhibition mechanism; assay type: biochemical
Method in brief: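 Rates at rising inhibitor levels fitted to a mixed (noncompetitive) equation with Ks, Ki and α. α marks preference for free enzyme (>1), ternary complex (<1) or neither (=1). It is judged from whether Km rises, falls or stays unchanged as inhibitor increases. ODLA acceptor was varied in the ODLA series.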

[2] = molecular target: T1, Heptosyltransferase I (HepI); assay: Inhibition of HepI catalysis with substrates ODLA and ADP-Heptose; assay type: biochemical

T1 sequence (P24173 whole entry): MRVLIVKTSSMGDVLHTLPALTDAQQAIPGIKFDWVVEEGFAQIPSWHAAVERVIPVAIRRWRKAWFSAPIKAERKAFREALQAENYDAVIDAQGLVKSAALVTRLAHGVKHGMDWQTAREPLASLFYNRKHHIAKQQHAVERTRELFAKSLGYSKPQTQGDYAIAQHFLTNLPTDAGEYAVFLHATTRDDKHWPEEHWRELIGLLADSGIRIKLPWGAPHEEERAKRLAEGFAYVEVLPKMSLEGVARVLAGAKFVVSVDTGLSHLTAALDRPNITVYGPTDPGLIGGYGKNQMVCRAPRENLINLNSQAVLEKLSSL

Row | Compound | kcat ADP-Heptose ([1]; [Inhibitor] 10 μM) [s⁻¹] | kcat ODLA ([1]; [Inhibitor] 10 μM) [s⁻¹] | kcat ADP-Heptose ([1]; [Inhibitor] 100 μM) [s⁻¹] | kcat ODLA ([1]; [Inhibitor] 100 μM) [s⁻¹] | kcat ADP-Heptose ([1]; [Inhibitor] 1000 μM) [s⁻¹] | kcat ODLA ([1]; [Inhibitor] 1000 μM) [s⁻¹] | type of inhibition against ODLA ([1]; acceptor substrate ODLA varied) | α (preference for free enzyme or ES complex) ([1]; against ADP-Heptose, α<1 = prefers ES complex) | type of inhibition against ADP-Heptose ([1]; donor substrate ADP-Heptose varied) | inhibition of HepI activity (in words) [2]
1 | CCCC/C=C/CO[C@@H]1O[C@H](CO)[C@@H](O)[C@H](O)[C@H]1O [Compound 7, hexene-β-D-glucopyranoside] | 2.8 ± 0.3 | 1.4 ± 0.03 | 1.6 ± 0.1 | 1.3 ± 0.004 | 0.76 ± 0.08 | 0.9 ± 0.2 | uncompetitive inhibition | < 1 | noncompetitive (mixed-competitive) inhibition | –
2 | CCCCCCCCO[C@@H]1O[C@H](CO)[C@@H](O)[C@H](O)[C@H]1O [n-Octyl-β-D-glucopyranoside] | – | – | – | – | – | – | – | – | – | small degree of inhibition
